High-throughput results from PubChem.
Most compounds without a hit are left out; they make up all but 1.4% or so of the library.
Vif imaging: inhibitors of HIV Vif; HEK293T cells, Vif self-association by quenched fluorescence, imaging, 24 h; inhibition, % at 7.49 µM; 0.35% of 340,000 active; AID 602346; in the data active = inhibition above about 50%, passing the limit was not always enough
Myeloid diff 2: myeloid differentiation induction; ER-HoxA9 myeloid progenitors, lysozyme-GFP differentiation, flow cytometry; calls only at 10 µM; 1% of 360,000 active; AID 624256;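 active = normalized GFP-positive differentiation at or above the plate's own cutoff, the solvent-only control mean plus 3 SD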;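 note: cells exposed to compound for four days before flow analysis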
T cell modulator: T cell immune modulation candidate; 2C CD8+ T cell-vesicle binding, flow cytometry; stronger effect = lower value; response (vesicle binding), % at 7 µM; 0.068% of 330,000 active; AID 2052;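 active = response, share of CD8 T cells binding vesicles, and their 90th percentile fluorescence all below set limits, cut at about 80% in these data, passing the limit was not always enough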;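 note: values below 100% mean blocked vesicle binding to the CD8+ T cells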
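Assay system: 2C TCR transgenic mouse naive CD8+ T cells, MACS-purified | Read-out: CD8+ gate FL2 mean fluorescence as % of same-row positive control | Signal: High-throughput flow cytometry with anti-B7-1 and anti-CD8 staining | Timing: Binding step 1.5 h, 37 °C, antibody labelling 20 min, ice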
Casp6 inh: inhibitors of human caspase-6; P55212; 0.53% of 350,000 active; inhibition, % at 12.5 µM; AID 686996; purified caspase-6, Z-VEID-R110 cleavage fluorescence;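 active = mean inhibition across replicates at least about 35%, with every replicate also reaching that limit, limit read from the data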;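 note: 0% = median of neutral control wells and 100% = no fluorescence left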
Target sequence (P55212 24-179 limits assumed): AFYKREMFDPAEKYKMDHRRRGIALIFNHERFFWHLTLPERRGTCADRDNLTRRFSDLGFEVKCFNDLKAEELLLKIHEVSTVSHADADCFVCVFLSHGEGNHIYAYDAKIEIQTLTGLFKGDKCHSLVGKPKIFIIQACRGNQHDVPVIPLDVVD
Target sequence (P55212 194-293 limits assumed): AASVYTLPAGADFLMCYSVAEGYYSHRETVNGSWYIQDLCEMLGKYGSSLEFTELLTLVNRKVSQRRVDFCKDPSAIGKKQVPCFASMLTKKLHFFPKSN
Myeloid diff CP1: compounds promoting myeloid differentiation; ER-HoxA9 myeloid progenitors, GFP/Mac1 double-positive flow; calls only; AID 651706; shares compounds with Myeloid diff 2; 2% of 2,300 active;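 active = share of green or green-and-red cells above 9 and 9% in run 1 or 4 and 3% in run 2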
GFP autofluor: compound fluorescence in myeloid differentiation counter-screen. AID 651707. ER-HoxA9 myeloid progenitors, no estrogen, GFP autofluorescence flow cytometry; vehicle wells 0%, positive control 100%. fluorescence response, % (no concentration beside the values). 7.4% of 2,300 active. shares compounds with Myeloid diff 2;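 active = over 5% cells positive for green fluorescent reporter, or over 2% positive for both it and APC stain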;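 note: range taken on the double positive population between DMSO and positive control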
* hit, by the source's call; i = inactive; / = no result given; + = active, no number.

SMILES	Vif imaging	Myeloid diff 2	T cell modulator	Casp6 inh	Myeloid diff CP1	GFP autofluor
CCOC(=O)N1CCN(C(=O)C2CCN(S(=O)(=O)N3CCCC3)CC2)CC1	2	+	226	/	i	0
CN(CCc1ccccn1)C(=O)CCC1CCCN(C(=O)c2cscn2)C1 (centres undefined)	1	i	240	-2	/	/
C[C@@H]1CN([C@@H](C)CO)C(=O)c2cccc(NC(=O)Nc3ccc(C(F)(F)F)cc3)c2O[C@H]1CN(C)S(C)(=O)=O	/	/	/	5	/	/
COc1ccnc(Oc2ccc(C)cc2C)c1C#N	11	+	349	/	i	0
O=C(C[C@@H]1CC[C@H]2[C@@H](COC[C@H](O)CN2Cc2nccs2)O1)NCc1ccc(F)cc1	/	/	/	3	/	/
O=C1Cc2ccccc2C(=O)N1c1ccccc1	-2	i	354	26	/	/
Cc1cccc(CN2CCc3c([nH]c4ccccc34)C2)c1	-4	i	556	-8	/	/
COc1ccc(NC(=O)c2ccc3nccnc3c2)cc1	6	i	180	/	i	0
CCS(=O)(=O)N1N=C(c2cccc(NS(C)(=O)=O)c2)CC1c1ccccc1 (centres undefined)	15	+	438	4	i	97*
Cn1c(=O)c2ccccc2n(Cc2ccccc2Cl)c1=O	-4	i	296	-2	i	0
CC(=O)c1ccccc1OC(=O)c1ccco1	-6	+	271	/	i	0
O=C(O)C[C@@H]1C[C@H]2c3cc(NS(=O)(=O)c4ccccc4)ccc3O[C@H]2[C@H](CO)O1	/	/	/	-2	/	/
CCS(=O)(=O)c1nc(S(=O)(=O)c2ccc(Cl)cc2)c(N2CCC3(CC2)OCCO3)s1	-1	i	290	0	+	0
Cc1cc(C)cc(NC(=O)C2CCCC2)c1	-2	+	477	/	i	0
CSc1ncnc2c1ncn2CCCNCCCN1CCCC1=O	/	+	/	10	i	1
C[C@@H]1CN([C@H](C)CO)S(=O)(=O)c2ccc(C#Cc3ccncc3)cc2O[C@H]1CN(C)C(=O)C1CCOCC1	/	/	/	-1	/	/
CCSc1nc2sc3c(c2c(=O)n1-c1ccccc1)CCN(C(C)C)C3	4	+	166	-2	i	5
Cc1ccc(C)c(/C(O)=C2\C(=O)C(=O)N(CCCn3ccnc3)C2c2ccncc2)c1 (centres undefined)	20	+	202	/	i	0
CO[C@H]1CN(C)C(=O)c2ccc(NC(=O)NC(C)C)cc2OC[C@@H](C)N(C(=O)C2CCC2)C[C@@H]1C	/	/	/	2	/	/
Cc1ccc(S(=O)(=O)N2C[C@H]3C(=O)C[C@@H](c4ccccc4)N(S(=O)(=O)c4ccc(Br)cc4)[C@H]3C[C@H]2c2ccccc2)cc1	/	+	/	-2	i	4
CCOC(=O)N1CCC(N2CCN(S(=O)(=O)c3ccc(C)cc3)CC2)CC1	0	i	683	/	/	/
C[C@H](CO)N1C[C@H](C)[C@@H](CN(C)C(=O)Nc2ccc3c(c2)OCO3)Oc2ccc(NC(=O)Nc3ccc(C(F)(F)F)cc3)cc2CC1=O	/	/	/	-3	/	/
O=C(Cc1ccccc1)N/N=C/c1cc(Br)c(Br)o1	5	i	360	/	i	1
Cc1ccc(-c2cc(C(F)(F)F)c(C#N)c(SCCC#N)n2)o1	9	i	759	/	i	0
COc1ccccc1-n1c(CNc2ccc(F)cc2)nnc1SCC(=O)Nc1cc(C)on1	13	i	208	/	i	0
SMILES	Vif imaging	Myeloid diff 2	T cell modulator	Casp6 inh	Myeloid diff CP1	GFP autofluor
CCN1[C@@H]2c3ccc(-c4ccccc4OC)c(=O)n3C[C@H]1[C@H](CO)[C@H]2C(=O)N[C@@H](C)c1ccccc1	/	/	/	3	/	/
COc1ccccc1Oc1nnnn1-c1ccc(C(N)=O)cc1	/	i	455	-5	i	1
O=c1cc(-c2ccccc2Cl)oc2c(Br)ccc(O)c12	/	+	925	/	i	0
O=C(NC1CCC1)[C@@H]1N[C@@H]2c3ccc(-c4cccc(F)c4)c(=O)n3C[C@@H]2[C@H]1CO	/	/	/	1	/	/
COc1ccc(-c2ccc([C@H]3[C@H](CO)N4C(=O)CN(C(=O)NC(C)C)C[C@@H]34)cc2)cc1	/	/	/	-1	/	/
O=C(C[C@@H]1C[C@@H]2c3cc(NC(=O)CC4CC4)ccc3O[C@@H]2[C@@H](CO)O1)NCc1ccccc1F	/	/	/	2	/	/
COCC(=O)Nc1ccc2c(c1)C(=O)N(C)C[C@@H](OC)[C@@H](C)CN(Cc1ccccc1F)[C@@H](C)CO2	/	/	/	-4	/	/
C[C@@H]1CN([C@@H](C)CO)C(=O)Cc2cc(NS(C)(=O)=O)ccc2O[C@@H]1CN(C)Cc1ccc(Oc2ccccc2)cc1	/	/	/	1	/	/
COc1ccc(CNC(=O)c2cccc3c(-c4cccnc4)coc23)cc1OC	-19	i	/	19	i	1
CN(CC(=O)Nc1ccc(F)cc1)C(=O)COC(=O)CN1C(=O)NC2(CCCC2)C1=O	-2	i	0	5	/	/
C#CCOCCOCCOCCNc1nc(N2CCN(C(=O)CCCCCCCCCCNC(=O)[C@H]([C@@H](C)CC)n3cc(CCCCCN)nn3)CC2)nc(N2CCN(C(=O)CCCCCCCCCCNC(=O)[C@@H]([C@H](C)CC)n3cc(CCCCCN)nn3)CC2)n1	/	/	358	/	/	/
S=C(Nc1ccc(Oc2ccccc2)cc1)N(CCCN1CCOCC1)Cc1ccccn1	6	+	128	-3	i	0
O=C(ONC(=O)C1C2C=CC(C2)C1C(=O)NOC(=O)c1ccccc1)c1ccccc1 (centres undefined)	22	i	/	1	i	0
Cc1noc(C)c1NC(=O)N(C)C[C@H]1Oc2ccc(NC(=O)Nc3cccc4ccccc34)cc2C(=O)N([C@@H](C)CO)C[C@H]1C	/	/	/	-3	/	/
CCc1ccc(CNC(=O)CCc2nnc(Cc3cccc(C(F)(F)F)c3)o2)nc1	-2	+	456	-1	i	0
Cc1ccc(C=Nc2ccc(N(C)C)cc2)o1	/	i	397	33	i	0
Cc1c(C(=O)OC(C)C)[nH]c2c1C(=O)CC(C)(C)C2	-6	+	405	1	i	0
CC1(C)c2[nH]c3ccccc3c2C[C@@H]2C(=O)N(c3cc(F)ccc3F)C(=O)N21	3	i	/	/	/	/
O=C(c1cccnc1)N1C[C@H]2[C@@H](c3ccccc31)[C@@H](CO)N2Cc1ccc2c(c1)OCO2	/	/	/	0	/	/
O=C1OC(/C(=C\Nc2cc(Cl)ccc2O)[N+](=O)[O-])c2ccccc21 (centres undefined)	29	i	227	2	i	0
CC(C)CSc1ncnc2c1oc1nc3c(cc12)COC(C)(C)C3	-3	i	108	/	i	2
Cn1c(=O)c2cc(S(=O)(=O)NCCC(=O)NCCC3=CCCCC3)ccc2n(C)c1=O	-16	+	445	-2	i	1
Clc1cccc(Nc2nc(N3CCOCC3)nc(N3CCOCC3)n2)c1	-3	i	225	-3	i	0
CCCNC(=O)C12CCC(C)(C(=O)O1)C2(C)C (centres undefined)	0	i	436	-2	/	/
Cc1ccc(CNC(=O)CCS(=O)(=O)c2ccc(Br)cc2)cc1	-2	i	/	-1	/	/
